Measured values taken from ChEMBL document CHEMBL3621046, “Discovery of a potent enoyl-acyl carrier protein reductase (FabI) inhibitor suitable for antistaphylococcal agent” (Bioorg Med Chem Lett, 2015).
Converted amounts (≈) assume the structure as drawn.

How the values were obtained:
[1] = target: T1, Enoyl-[acyl-carrier-protein] reductase [NADPH] FabI (Staphylococcus aureus, UniProt Q6GI75); assay: Inhibition of Staphylococcus aureus FabI assessed as reduction in inhibition of reduction of trans-2-octenoyl N-acetylcysteamine substrate by spectrophotometry
T1 sequence (Q6GI75 whole entry): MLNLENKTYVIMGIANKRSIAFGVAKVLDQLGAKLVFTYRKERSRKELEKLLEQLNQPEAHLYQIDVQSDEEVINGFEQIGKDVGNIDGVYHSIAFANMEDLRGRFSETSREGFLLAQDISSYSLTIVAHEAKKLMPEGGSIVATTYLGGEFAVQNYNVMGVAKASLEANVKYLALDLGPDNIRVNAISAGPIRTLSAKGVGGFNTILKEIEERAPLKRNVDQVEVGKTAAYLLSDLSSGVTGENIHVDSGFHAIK

Staphylococcus aureus [2] = assay: Antibacterial activity against Staphylococcus aureus incubated for 18 hrs by agar dilution method; assay type: functional
Staphylococcus aureus [3] = assay: Antibacterial activity against methicillin-resistant Staphylococcus aureus incubated for 18 hrs by agar dilution method; assay type: functional
How it was run: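 Agar dilution. Strains were grown 18 h at 37 °C with shaking in Fleisch extract broth (beef extract 1%, peptone 1%, NaCl 0.3%, Na₂HPO₄ 0.2%, pH 7.4–7.5), then diluted 100-fold. Plates incubated 37 °C, 18 h. MIC is the lowest concentration preventing growth.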

[4] = AUC (0 to infinity) in ICR mouse at 10 mg/kg, iv after 5 mins to 6 hrs; assay type: ADME, organism-based; set-up: dose 10 mg/kg, time infinity, route intravenous; conditions: in vivo
[5] = AUClast in ICR mouse at 10 mg/kg, iv after 5 mins to 6 hrs; assay type: ADME, organism-based; set-up: time lower 0.083 hr, dose 10 mg/kg, time upper 6 hr, route intravenous; conditions: in vivo
[6] = Terminal half life in ICR mouse at 10 mg/kg, iv after 5 mins to 6 hrs; assay type: ADME, organism-based; conditions: in vivo, read-out: beta t1/2
[7] = Clearance in ICR mouse at 10 mg/kg, iv after 5 mins to 6 hrs; assay type: ADME, organism-based; conditions: in vivo
[8] = Mean residence time in ICR mouse at 10 mg/kg, iv after 5 mins to 6 hrs; assay type: ADME, organism-based; conditions: in vivo
[9] = Volume of distribution at steady state in ICR mouse at 10 mg/kg, iv after 5 mins to 6 hrs; assay type: ADME, organism-based; conditions: in vivo, read-out: Vdss
[10] = AUC (0 to infinity) in ICR mouse at 10 mg/kg, po after 5 mins to 6 hrs; assay type: ADME, organism-based; set-up: dose 10 mg/kg, time infinity, route oral; conditions: in vivo
[11] = AUClast in ICR mouse at 10 mg/kg, po after 5 mins to 6 hrs; assay type: ADME, organism-based; set-up: dose 10 mg/kg, time upper 6 hr, time lower 0.083 hr, route oral; conditions: in vivo
[12] = Terminal half life in ICR mouse at 10 mg/kg, po after 5 mins to 6 hrs; assay type: ADME, organism-based; conditions: in vivo, read-out: beta t1/2
[13] = Cmax in ICR mouse at 10 mg/kg, po after 5 mins to 6 hrs; assay type: ADME, organism-based; set-up: dose 10 mg/kg, route oral; conditions: in vivo
[14] = Tmax in ICR mouse at 10 mg/kg, po after 5 mins to 6 hrs; assay type: ADME, organism-based; conditions: in vivo
[15] = Oral bioavailability in ICR mouse at 10 mg/kg after 5 mins to 6 hrs; assay type: ADME, organism-based; conditions: in vivo

Row | Compound | IC50 [1] | MIC (Staphylococcus aureus [2]) | MIC (Staphylococcus aureus [3]) | also measured
1 | Cc1ccc(Oc2coc(/C=C/c3ccoc3)cc2=O)c(C)c1 | 2290 nM | > 20 µg/mL |  | 
2 | O=c1cc(COc2ccccc2)n(C2CC2)cc1Oc1cccc(Cl)c1Cl | 1500 nM | 3.12 µg/mL (≈ 7.77 µM) | 6.25 µg/mL (≈ 15.5 µM) | 
3 | O=c1cc(COc2ccccc2)[nH]cc1Oc1c(Cl)cccc1Cl | 4980 nM | 3.12 µg/mL (≈ 8.63 µM) | 3.12 µg/mL (≈ 8.63 µM) | 
4 | Cn1cc(Oc2c(Cl)cccc2Cl)c(=O)cc1COc1ccccc1 | 720 nM | 0.195 µg/mL (≈ 0.518 µM) | 0.195 µg/mL (≈ 0.518 µM) | 
5 | O=c1cc(COc2ccccc2)n(C2CC2)cc1Oc1c(Cl)cccc1Cl | 6430 nM | 3.12 µg/mL (≈ 7.77 µM) | 3.12 µg/mL (≈ 7.77 µM) | 
6 | O=c1cc(COc2ccccc2)[nH]cc1Oc1cccc([N+](=O)[O-])c1Cl | 11700 nM | > 20 µg/mL |  | 
7 | Cn1cc(Oc2cccc([N+](=O)[O-])c2Cl)c(=O)cc1COc1ccccc1 | 660 nM | 0.781 µg/mL (≈ 2.02 µM) | 3.12 µg/mL (≈ 8.08 µM) | 
8 | O=c1cc(COc2ccccc2)n(C2CC2)cc1Oc1cccc([N+](=O)[O-])c1Cl | 17600 nM | > 20 µg/mL |  | 
9 | COCc1cc(=O)c(Oc2ccc(Cl)cc2)co1 | 5200 nM | 6.25 µg/mL (≈ 23.4 µM) |  | 
10 | O=c1cc(COc2ccccc2)occ1Oc1ccc(Cl)cc1Cl | 680 nM | 3.12 µg/mL (≈ 8.6 µM) | 6.25 µg/mL (≈ 17.2 µM) | 
11 | Cc1cc(Cl)ccc1Oc1coc(COc2ccccc2)cc1=O | 450 nM | 1.56 µg/mL (≈ 4.56 µM) | 6.25 µg/mL (≈ 18.2 µM) | 
12 | Cc1ccc(Oc2coc(COc3ccccc3)cc2=O)c(C)c1 | 380 nM | 1.56 µg/mL (≈ 4.85 µM) | 1.56 µg/mL (≈ 4.85 µM) | 
13 | O=c1cc(COc2ccccc2)occ1Oc1cccc(Cl)c1Cl | 1250 nM | 6.25 µg/mL (≈ 17.2 µM) | 12.5 µg/mL (≈ 34.4 µM) | 
14 | O=c1cc(COc2ccccc2)occ1Oc1c(Cl)cccc1Cl | 1420 nM | 6.25 µg/mL (≈ 17.2 µM) | 12.5 µg/mL (≈ 34.4 µM) | 
15 | Cc1c(Oc2coc(COc3ccccc3)cc2=O)cccc1[N+](=O)[O-] | 3520 nM | 12.5 µg/mL (≈ 35.4 µM) | 12.5 µg/mL (≈ 35.4 µM) | 
16 | Cc1cc(Cl)ccc1Oc1coc(/C=C/c2ccccc2)cc1=O | 4880 nM | > 20 µg/mL |  | 
17 | Cc1cc(Cl)ccc1Oc1coc(/C=C/c2ccoc2)cc1=O | 2450 nM | > 20 µg/mL |  | 
18 | Cc1cc(Cl)ccc1Oc1coc(/C=C/c2ccco2)cc1=O | 3890 nM | > 20 µg/mL |  | 
19 | Cc1cc(Cl)ccc1Oc1coc(/C=C/c2cccnc2)cc1=O | 2940 nM | > 20 µg/mL |  | 
20 | Cc1cc(Cl)ccc1Oc1coc(/C=C/c2ccsc2)cc1=O | 3120 nM | > 20 µg/mL |  | 
21 | Cc1cc(Cl)ccc1Oc1coc(/C=C/c2cccs2)cc1=O | 4570 nM | > 20 µg/mL |  | 
22 | Cc1cc(Cl)ccc1Oc1coc(/C=C/c2ccc[nH]2)cc1=O | 5820 nM | > 20 µg/mL |  | 
23 | CCC/C=C/c1cc(=O)c(Oc2ccc(Cl)cc2C)co1 | 6440 nM | > 20 µg/mL |  | 
24 | Cc1cc(Cl)ccc1Oc1coc(/C=C/C(C)C)cc1=O | 5780 nM | > 20 µg/mL |  | 
25 | O=c1cc(/C=C/c2ccccc2)occ1Oc1ccc(Cl)cc1Cl | 4530 nM | > 20 µg/mL |  | 
26 | O=c1cc(/C=C/c2ccoc2)occ1Oc1ccc(Cl)cc1Cl | 1890 nM | > 20 µg/mL |  | 
27 | O=c1cc(/C=C/c2cccnc2)occ1Oc1ccc(Cl)cc1Cl | 2040 nM | > 20 µg/mL |  | 

Row | Compound | IC50 [1] | MIC (Staphylococcus aureus [2]) | MIC (Staphylococcus aureus [3]) | also measured
28 | Cc1ccc(Oc2coc(/C=C/c3ccccc3)cc2=O)c(C)c1 | 5330 nM | > 20 µg/mL |  | 
29 | Cc1ccc(Oc2coc(/C=C/c3cccnc3)cc2=O)c(C)c1 | 3480 nM | > 20 µg/mL |  | 
30 | O=c1cc(/C=C/c2ccccc2)occ1Oc1cccc(Cl)c1Cl | 6730 nM | > 20 µg/mL |  | 
31 | O=c1cc(/C=C/c2ccoc2)occ1Oc1cccc(Cl)c1Cl | 5680 nM | > 20 µg/mL |  | 
32 | O=c1cc(/C=C/c2cccnc2)occ1Oc1cccc(Cl)c1Cl | 3440 nM | > 20 µg/mL |  | 
33 | O=c1cc(/C=C/c2ccccc2)occ1Oc1c(Cl)cccc1Cl | 4790 nM | > 20 µg/mL |  | 
34 | O=c1cc(/C=C/c2ccoc2)occ1Oc1c(Cl)cccc1Cl | 4120 nM | > 20 µg/mL |  | 
35 | O=c1cc(/C=C/c2cccnc2)occ1Oc1c(Cl)cccc1Cl | 3740 nM | > 20 µg/mL |  | 
36 | O=c1cc(COc2ccccc2)[nH]cc1Oc1ccc(Cl)cc1Cl | 1820 nM | 0.781 µg/mL (≈ 2.16 µM) | 1.56 µg/mL (≈ 4.32 µM) | 
37 | Cn1cc(Oc2ccc(Cl)cc2Cl)c(=O)cc1COc1ccccc1 | 120 nM | 0.195 µg/mL (≈ 0.518 µM) | 0.195 µg/mL (≈ 0.518 µM) | 
38 | O=c1cc(COc2ccccc2)n(C2CC2)cc1Oc1ccc(Cl)cc1Cl | 480 nM | 1.56 µg/mL (≈ 3.89 µM) | 1.56 µg/mL (≈ 3.89 µM) | 
39 | CCCCn1cc(Oc2ccc(Cl)cc2Cl)c(=O)cc1COc1ccccc1 | 1250 nM | 6.25 µg/mL (≈ 14.9 µM) | 6.25 µg/mL (≈ 14.9 µM) | 
40 | O=c1cc(COc2ccccc2)n(Cc2ccccc2)cc1Oc1ccc(Cl)cc1Cl | 1420 nM | 6.25 µg/mL (≈ 13.8 µM) | 12.5 µg/mL (≈ 27.6 µM) | 
41 | Cc1cc(Cl)ccc1Oc1c[nH]c(COc2ccccc2)cc1=O | 400 nM | 1.56 µg/mL (≈ 4.57 µM) | 1.56 µg/mL (≈ 4.57 µM) | 
42 | Cc1cc(Cl)ccc1Oc1cn(C)c(COc2ccccc2)cc1=O | 110 nM | 0.098 µg/mL (≈ 0.275 µM) | 0.098 µg/mL (≈ 0.275 µM) | 
43 | Cc1cc(Cl)ccc1Oc1cn(C2CC2)c(COc2ccccc2)cc1=O | 470 nM | 0.391 µg/mL (≈ 1.02 µM) | 0.781 µg/mL (≈ 2.05 µM) | 
44 | CCCCn1cc(Oc2ccc(Cl)cc2C)c(=O)cc1COc1ccccc1 | 630 nM | 3.12 µg/mL (≈ 7.85 µM) | 3.12 µg/mL (≈ 7.85 µM) | 
45 | Cc1cc(Cl)ccc1Oc1cn(Cc2ccccc2)c(COc2ccccc2)cc1=O | 650 nM | 3.12 µg/mL (≈ 7.24 µM) | 6.25 µg/mL (≈ 14.5 µM) | 
46 | Cc1ccc(Oc2c[nH]c(COc3ccccc3)cc2=O)c(C)c1 | 1140 nM | 0.781 µg/mL (≈ 2.43 µM) | 1.56 µg/mL (≈ 4.86 µM) | 
47 | Cc1ccc(Oc2cn(C)c(COc3ccccc3)cc2=O)c(C)c1 | 80 nM | 0.049 µg/mL (≈ 0.146 µM) | 0.049 µg/mL (≈ 0.146 µM) | AUC(0-inf) [4]: 5920 ng·h/mL; AUC(0-t) [5]: 5910 ng·h/mL; half-life [6]: 47.9 min; clearance [7]: 28.1 mL/min/kg; MRT [8]: 36.5 min; Vd [9]: 1.03 L/kg; AUC(0-inf) [10]: 2490 ng·h/mL; AUC(0-t) [11]: 2480 ng·h/mL; half-life [12]: 33.9 min; Cmax [13]: 4040 ng/mL; Tmax [14]: 5 min; bioavailability [15]: 41.9%
48 | Cc1ccc(Oc2cn(C3CC3)c(COc3ccccc3)cc2=O)c(C)c1 | 3170 nM | 0.391 µg/mL (≈ 1.08 µM) | 1.56 µg/mL (≈ 4.32 µM) | 
49 | CCCCn1cc(Oc2ccc(C)cc2C)c(=O)cc1COc1ccccc1 | 1000 nM | 0.781 µg/mL (≈ 2.07 µM) | 1.56 µg/mL (≈ 4.14 µM) | 
50 | Cc1ccc(Oc2cn(Cc3ccccc3)c(COc3ccccc3)cc2=O)c(C)c1 | 2690 nM | 1.56 µg/mL (≈ 3.8 µM) | 3.12 µg/mL (≈ 7.59 µM) | 
51 | O=c1cc(COc2ccccc2)[nH]cc1Oc1cccc(Cl)c1Cl | 840 nM | 1.56 µg/mL (≈ 4.32 µM) | 1.56 µg/mL (≈ 4.32 µM) | 
52 | Cn1cc(Oc2cccc(Cl)c2Cl)c(=O)cc1COc1ccccc1 | 220 nM | 0.195 µg/mL (≈ 0.518 µM) | 0.195 µg/mL (≈ 0.518 µM) | 
53 | CC(=O)NC[C@H]1CN(c2ccc(N3CCOCC3)c(F)c2)C(=O)O1 [LINEZOLID] |  |  | 0.781 µg/mL (≈ 2.32 µM) | 
54 | Oc1cc(Cl)ccc1Oc1ccc(Cl)cc1Cl [TRICLOSAN] |  | 0.391 µg/mL (≈ 1.35 µM) |  | 
